Measured values as given in ChEMBL document CHEMBL3588766 (Bioorg Med Chem, 2015).
In brackets after ≈: the same amount, converted by molar mass. Activity calls are given as the source filed them. The rule behind the calls is not given here.

How the values were obtained:
[1] = target: T1, Bile acid receptor (Homo sapiens) (UniProt Q96RI1); experiment: Agonist activity at human full length FXR expressed in HeLa cells cotransfected with pSG5-human RXR at 50 uM after 24 hrs by Dual-Glo luciferase reporter gene assay; assay type: cell-based
T1 sequence (whole entry): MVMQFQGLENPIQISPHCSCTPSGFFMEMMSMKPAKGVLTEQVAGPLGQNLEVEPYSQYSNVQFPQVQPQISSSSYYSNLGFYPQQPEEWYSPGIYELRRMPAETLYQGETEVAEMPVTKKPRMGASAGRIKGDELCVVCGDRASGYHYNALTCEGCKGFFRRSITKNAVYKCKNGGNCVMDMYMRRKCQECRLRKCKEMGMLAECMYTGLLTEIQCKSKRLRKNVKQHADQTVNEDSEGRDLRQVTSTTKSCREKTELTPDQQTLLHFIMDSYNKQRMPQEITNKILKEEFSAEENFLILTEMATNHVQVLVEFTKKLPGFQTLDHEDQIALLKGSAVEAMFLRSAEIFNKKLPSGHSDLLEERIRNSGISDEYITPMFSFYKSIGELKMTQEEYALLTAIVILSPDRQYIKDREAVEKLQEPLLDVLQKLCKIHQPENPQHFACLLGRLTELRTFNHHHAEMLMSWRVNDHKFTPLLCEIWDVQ
Summary of the method: (§1)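 HeLa cells, seeded 8,000/well 24 h ahead, calcium phosphate transfected with pcDNA3-hFXR (CMV), pSG5-hRXR, BSEP-promoter firefly luciferase and pRL-SV40 renilla control. Medium at 0.5% charcoal-stripped FCS; compound in 0.1% DMSO for 24 h. Dual-Glo firefly/renilla ratio, expressed relative to 3 µM GW4064. Triplicate wells, ≥3 independent runs.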

[2] = target: T2, Bile acid receptor (Homo sapiens, UniProt Q96RI1); experiment: Agonist activity at human full length FXR expressed in HeLa cells cotransfected with pSG5-human RXR after 24 hrs by Dual-Glo luciferase reporter gene assay; assay type: cell-based
T2 sequence (Q96RI1 whole entry): T1 sequence (whole entry)

[3] = target: T1, Bile acid receptor (Homo sapiens); experiment: Agonist activity at human full length FXR expressed in HeLa cells cotransfected with pSG5-human RXR at 30 uM after 24 hrs by Dual-Glo luciferase reporter gene assay; assay type: cell-based; summary of the method: as §1
[4] = target: T1, Bile acid receptor (Homo sapiens); experiment: Antagonist activity at human full length FXR expressed in HeLa cells cotransfected with pSG5-human RXR at 30 uM after 24 hrs by Dual-Glo luciferase reporter gene assay; assay type: cell-based
[5] = target: T1, Bile acid receptor (Homo sapiens); experiment: Agonist activity at human full length FXR expressed in HeLa cells cotransfected with pSG5-human RXR at 10 uM after 24 hrs by Dual-Glo luciferase reporter gene assay; assay type: cell-based; summary of the method: as §1
[6] = target: T1, Bile acid receptor (Homo sapiens); experiment: Antagonist activity at human full length FXR expressed in HeLa cells cotransfected with pSG5-human RXR at 10 uM after 24 hrs by Dual-Glo luciferase reporter gene assay; assay type: cell-based
[7] = target: T1, Bile acid receptor (Homo sapiens); experiment: Partial agonist activity at FXR in human HepG2 cells assessed as induction of SHP gene expression at 0.1 uM after 24 hrs by qRT-PCR analysis (reference value: 100%); assay type: cell-based
Summary of the method: (§2)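 HepG2 (BSEP, SHP, OSTα) or HT-29 (IBABP) cells seeded at 2*10⁶/well, moved to MEM with 1% charcoal-stripped FCS for 24 h, then treated 24 h with 0.1 µM compound in 0.1% DMSO; CDCA 50 µM as reference. Total RNA extracted; qRT-PCR in duplicate, ≥4 independent experiments, comparative ΔΔCt quantification.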

[8] = tested on: HepG2; experiment: Cytotoxicity against human HepG2 cells at 50 uM after 48 hrs by LDH assay (reference value: 0%); assay type: cell-based; settings: hepg2, 48 h
Summary of the method: (§3)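 HepG2 at 3*10⁴ cells/well, moved to 1% charcoal-stripped FCS medium after 24 h, then compound for 48 h. Triton X-100 (2%) added 2 h before reading as 100% lysis control; untreated = 0%. Supernatant mixed with LDH substrate for 20 min, absorbance 490 nm against 690 nm reference. Triplicates, ≥4 independent repeats.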

[9] = Metabolic stability in Sprague-Dawley rat liver microsomes assessed as compound remaining at 10 uM after 15 mins by HPLC analysis; assay type: ADME; settings: read-out: Stability
Summary of the method: (§4)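 Compound at 10 µM final, preincubated 5 min at 37 °C in 0.1 M phosphate buffer pH 7.4 with NADPH-regenerating system, then Sprague–Dawley rat liver microsomes added. Stopped with ice-cold methanol at 0, 15, 30, 60 min. Remaining parent quantified by phenyl-column HPLC (UV 330/254 nm) against an external calibration. Controls run without NADPH and with heat-inactivated microsomes.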

[10] = Metabolic stability in Sprague-Dawley rat liver microsomes assessed as compound remaining at 10 uM after 60 mins by HPLC analysis; assay type: ADME; settings: read-out: Stability; summary of the method: as §4
[11] = Cytotoxicity against human HepG2 cells assessed as cell proliferation at 10 uM after 48 hrs by WST-1 assay (Rvb =100%); assay type: cell-based; settings: read-out: Activity
Summary of the method: (§5)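 HepG2 seeded at 3*10⁴ cells/well in 10% FCS DMEM; after 24 h switched to 1% charcoal-stripped FCS and exposed to compound for 48 h. Revlotron 100 µM as positive control; Zileuton 100 µM and DMEM/1% DMSO as negative controls. WST reagent for 45 min, absorbance 450/620 nm, untreated set to 100%. Triplicates, ≥4 repeats.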

[12] = Cytotoxicity against human HepG2 cells assessed as cell proliferation at 50 uM after 48 hrs by WST-1 assay (Rvb =100%); assay type: cell-based; settings: read-out: Activity; summary of the method: as §5
[13] = target: T1, Bile acid receptor (Homo sapiens); experiment: Partial agonist activity at FXR in human HT-29 cells assessed as induction of IBABP gene expression at 0.1 uM after 24 hrs by qRT-PCR analysis (reference value: 100%); assay type: cell-based; summary of the method: as §2
[14] = Metabolic stability in Sprague-Dawley rat liver microsomes assessed as compound remaining at 10 uM after 30 mins by HPLC analysis; assay type: ADME; settings: read-out: Stability; summary of the method: as §4
[15] = target: T1, Bile acid receptor (Homo sapiens); experiment: Partial agonist activity at FXR in human HepG2 cells assessed as induction of OST-alpha gene expression at 0.1 uM after 24 hrs by qRT-PCR analysis (reference value: 100%); assay type: cell-based; summary of the method: as §2
[16] = tested on: HepG2; experiment: Cytotoxicity against human HepG2 cells at 10 uM after 48 hrs by LDH assay (reference value: 0%); assay type: cell-based; settings: hepg2, 48 h; summary of the method: as §3
[17] = Solubility of the compound in 1% aqueous DMSO solution by HPLC analysis; assay type: physicochemical
[18] = target: T1, Bile acid receptor (Homo sapiens); experiment: Partial agonist activity at FXR in human HepG2 cells assessed as induction of BSEP gene expression at 0.1 uM after 24 hrs by qRT-PCR analysis (reference value: 100%); assay type: cell-based; summary of the method: as §2
[19] = Metabolic stability in Sprague-Dawley rat liver microsomes assessed as compound remaining at 10 uM by HPLC analysis; assay type: ADME; settings: read-out: Stability; summary of the method: as §4
[20] = tested on: HepG2; experiment: Cytotoxicity against human HepG2 cells at 5 uM after 48 hrs by LDH assay (reference value: 0%); assay type: cell-based; settings: hepg2, 48 h; summary of the method: as §3
[21] = Cytotoxicity against human HepG2 cells assessed as cell proliferation at 5 uM after 48 hrs by WST-1 assay (Rvb =100%); assay type: cell-based; settings: read-out: Activity; summary of the method: as §5
[22] = target: T2, Bile acid receptor; experiment: Antagonist activity at human full length FXR expressed in HeLa cells cotransfected with pSG5-human RXR after 24 hrs by Dual-Glo luciferase reporter gene assay; assay type: cell-based
[23] = Solubility of the compound in 1% aqueous DMSO solution measured after 4 hrs by HPLC analysis; assay type: physicochemical

CC(C)c1nc(-c2ccccc2)no1
Activity [1]: 12.3%

COc1ccc(-c2nc(-c3ccccc3C)no2)cc1
EC50 [2]: 120 nM

COc1ccc(-c2sc(-c3ccc(C)cc3)nc2O)cc1
Activity [3]: inactive | inhibition [4]: inactive

Oc1ccc(-c2nc(-c3ccccc3)no2)cc1
Activity [5]: inactive | inhibition [6]: inactive

Cc1ccccc1-c1noc(-c2ccc(C(=O)O)cc2)n1
EC50 [2]: 220 nM

COc1ccc(-c2nc(-c3cccc(C(F)(F)F)c3)no2)cc1
EC50 [2]: 2900 nM

Cc1ccccc1-c1noc(-c2cccc(C(=O)O)c2)n1
Activity [7]: 515% | Activity [8]: 15% | remaining at 0.25 h, 10 µM [9]: 84.6% | remaining at 1 h, 10 µM [10]: 53.9% | viability at 48 h, 10 µM [11]: 87% | viability at 48 h, 50 µM [12]: 86% | Activity [13]: 295% | remaining at 0.5 h, 10 µM [14]: 71.3% | EC50 [2]: 7.2 nM | Activity [15]: 339% | Activity [16]: 0% | solubility [17]: 33 µg/mL (≈ 118 µM) | Activity [18]: 395% | remaining at 10 µM [19]: 99.4% | Activity [20]: 0% | viability at 48 h, 5 µM [21]: 109%

Cc1ccc(-c2noc(-c3ccc(Cl)cc3)n2)cc1
EC50 [2]: 410 nM

Brc1ccc(-c2nc(-c3ccccc3)no2)cc1
EC50 [2]: 350 nM

COc1ccc(-c2nc(-c3ccccc3)no2)cc1
IC50 [22]: 16400 nM

c1ccc(-c2noc(-c3ccccc3)n2)cc1
EC50 [2]: 530 nM

CCN(CC)c1ccc2cc(-c3nc(-c4ccccc4)no3)c(=O)oc2c1
EC50 [2]: 460 nM | solubility at 4 h [23]: 9.98 µg/mL (≈ 27.6 µM) | solubility [17]: 10.1 µg/mL (≈ 27.9 µM)
